In ChEMBL document CHEMBL1139838 (J Med Chem, 2007):
The source made the active and inactive calls. The calls are words filed in the database; no cut-off is given here. Where a SMILES comes first, the peptide text is derived from it. [ ]: non-standard residue; d: D form. Tic = O=C(O)[C@@H]1Cc2ccccc2CN1; Cha = N[C@@H](CC1CCCCC1)C(=O)O

Assays:
[1] = target: Delta-type opioid receptor (Rattus norvegicus, UniProt P33533); test: Displacement of [3H]Ile5,6-deltorphin from delta opioid receptor in Wistar rat brain membrane; assay type: cell membranes
Chain of Delta-type opioid receptor (P33533 whole entry): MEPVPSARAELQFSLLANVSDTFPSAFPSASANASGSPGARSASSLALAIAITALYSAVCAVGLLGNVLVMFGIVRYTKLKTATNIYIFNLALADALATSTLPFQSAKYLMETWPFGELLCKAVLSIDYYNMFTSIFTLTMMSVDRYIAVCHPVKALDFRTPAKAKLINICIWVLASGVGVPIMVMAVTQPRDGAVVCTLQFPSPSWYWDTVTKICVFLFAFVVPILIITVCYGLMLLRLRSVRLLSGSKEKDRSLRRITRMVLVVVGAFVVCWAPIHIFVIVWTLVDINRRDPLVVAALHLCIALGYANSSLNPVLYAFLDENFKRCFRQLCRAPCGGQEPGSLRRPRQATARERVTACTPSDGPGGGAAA
Outline: (§1)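 Wistar rat brain membranes in 50 mM Tris·HCl pH 7.4 with 200-300 µg protein. Tritiated ligand at 0.5-1 nM, with fresh unlabeled peptide at 10^-12 to 10^-5 M, for 45 min at 35 °C. Stopped by rapid GF/C filtration and ice-cold buffer washes, then scintillation counting. Nonspecific binding defined with 10 µM naloxone. Duplicates, repeated two or three times, mean ± SEM.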

[2] = target: Delta-type opioid receptor (Mus musculus) (UniProt P32300); settings: Vas deferens
Chain of Delta-type opioid receptor (Mus musculus) (P32300 whole entry): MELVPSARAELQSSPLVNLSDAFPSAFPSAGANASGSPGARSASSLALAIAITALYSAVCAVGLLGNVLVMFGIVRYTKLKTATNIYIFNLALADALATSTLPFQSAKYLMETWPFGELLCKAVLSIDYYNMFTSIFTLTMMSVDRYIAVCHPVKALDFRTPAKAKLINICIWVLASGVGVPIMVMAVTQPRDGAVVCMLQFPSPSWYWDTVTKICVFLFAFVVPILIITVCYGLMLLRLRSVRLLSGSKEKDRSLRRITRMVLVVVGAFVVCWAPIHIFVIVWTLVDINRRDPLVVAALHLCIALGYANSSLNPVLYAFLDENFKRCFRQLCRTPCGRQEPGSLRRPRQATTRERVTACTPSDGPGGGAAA

[3] = target: Mu-type opioid receptor (Rattus norvegicus, UniProt P33535); test: Displacement of [3H]DAMGO from mu opioid receptor in Wistar rat brain membrane; assay type: cell membranes; outline: as §1
Chain of Mu-type opioid receptor (P33535 whole entry): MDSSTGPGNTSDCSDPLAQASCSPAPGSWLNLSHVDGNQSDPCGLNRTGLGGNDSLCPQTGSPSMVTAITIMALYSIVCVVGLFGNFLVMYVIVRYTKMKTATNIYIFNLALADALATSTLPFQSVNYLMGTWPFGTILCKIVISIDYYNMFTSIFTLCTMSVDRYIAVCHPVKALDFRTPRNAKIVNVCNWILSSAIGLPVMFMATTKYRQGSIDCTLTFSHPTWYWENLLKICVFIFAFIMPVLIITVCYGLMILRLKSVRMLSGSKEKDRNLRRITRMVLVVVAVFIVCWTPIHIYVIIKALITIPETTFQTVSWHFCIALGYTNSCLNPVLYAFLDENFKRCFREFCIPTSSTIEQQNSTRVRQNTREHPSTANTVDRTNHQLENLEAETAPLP

[4] = target: Delta-type opioid receptor (Homo sapiens) (UniProt P41143); test: Activity at human delta opioid receptor expressed in CHO cells by [35S]GTP-gamma-S binding assay; assay type: functional, cell-based
Chain of Delta-type opioid receptor (Homo sapiens) (P41143 whole entry): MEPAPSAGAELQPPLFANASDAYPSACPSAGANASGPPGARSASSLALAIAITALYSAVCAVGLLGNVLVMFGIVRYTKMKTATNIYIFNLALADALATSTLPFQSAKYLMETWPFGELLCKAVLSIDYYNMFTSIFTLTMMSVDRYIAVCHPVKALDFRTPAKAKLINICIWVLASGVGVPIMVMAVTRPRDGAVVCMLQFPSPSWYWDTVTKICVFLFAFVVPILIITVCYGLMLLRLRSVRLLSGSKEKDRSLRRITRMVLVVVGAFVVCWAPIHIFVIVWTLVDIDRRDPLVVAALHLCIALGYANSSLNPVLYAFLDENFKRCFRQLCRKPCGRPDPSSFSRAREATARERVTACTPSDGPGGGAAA

[5] = target: Mu-type opioid receptor (Cavia porcellus) (UniProt P97266); settings: Ileum
Chain of Mu-type opioid receptor (Cavia porcellus) (P97266 whole entry): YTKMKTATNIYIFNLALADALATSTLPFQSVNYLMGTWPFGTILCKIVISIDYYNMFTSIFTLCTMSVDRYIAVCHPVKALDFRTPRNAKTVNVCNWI

[6] = target: Mu-type opioid receptor (Cavia porcellus) (UniProt P97266); settings: Ileum; remark: listed apart in the source

Row | Structure (SMILES) | Ki [1] [nM] | Ke [2] [nM] | Ki [3] [nM] | Activity [4] | Ke [5] [nM] | also measured
1 | N[C@@H](Cc1ccc(O)cc1)C(=O)N1Cc2ccccc2C[C@H]1C(=O)N[C@@H](CC1CCCCC1)C(=O)N[C@@H](Cc1ccccc1)C(=O)O (H-Y[Tic][Cha]F-OH) | 0.61 | 0.44 | 3600 | – | – | –
2 | Cc1cc(O)cc(C)c1C[C@H](N)C(=O)N1Cc2ccccc2CC1C(=O)N[C@H](C(=O)N[C@@H](Cc1ccccc1)C(N)=O)[C@@H](C)C1CCCCC1 (stereo partly drawn) | – | 0.77 | – | inactive | 340 | –
3 | Cc1cc(O)cc(C)c1C[C@H](N)C(=O)N1Cc2ccccc2C[C@H]1C(=O)N[C@@H](C(=O)N[C@@H](Cc1ccccc1)C(N)=O)[C@H](C)C1CCCCC1 | 13 | – | 290 | – | – | –
4 | NC(=O)[C@H](Cc1ccccc1)NC(=O)[C@H](Cc1ccccc1)NC(=O)[C@@H]1Cc2ccccc2CN1C(=O)[C@H](N)Cc1ccc(O)cc1 | – | 18 | – | – | – | Ke [6]: 1700 nM
5 | Cc1cc(O)cc(C)c1C[C@H](N)C(=O)N1Cc2ccccc2C[C@H]1C(=O)N[C@@H](C(=O)N[C@@H](Cc1ccccc1)C(=O)O)[C@H](C)C1CCCCC1 | 2 | – | 580 | – | – | –
6 | Cc1cc(O)cc(C)c1C[C@H](N)C(=O)N1Cc2ccccc2C[C@H]1C(=O)N[C@@H](C(=O)N[C@@H](Cc1ccccc1)C(=O)O)[C@@H](C)C1CCCCC1 | 1.5 | – | 55 | – | – | –
7 | Cc1cc(O)cc(C)c1C[C@H](N)C(=O)N1Cc2ccccc2CC1C(=O)N[C@@H](C(=O)N[C@@H](Cc1ccccc1)C(=O)O)[C@@H](C)C1CCCCC1 (stereo partly drawn) | – | 0.11 | – | inactive | 19 | –
8 | Cc1cc(O)cc(C)c1C[C@H](N)C(=O)N1Cc2ccccc2CC1C(=O)N[C@@H](C(=O)N[C@@H](Cc1ccccc1)C(N)=O)[C@H](C)C1CCCCC1 (stereo partly drawn) | – | 1.7 | – | inactive | 670 | –
9 | Cc1cc(O)cc(C)c1C[C@H](N)C(=O)N1Cc2ccccc2CC1C(=O)N[C@@H](C(=O)N[C@@H](Cc1ccccc1)C(N)=O)[C@@H](C)C1CCCCC1 (stereo partly drawn) | – | 1.94 | – | inactive | 120 | –
10 | Cc1cc(O)cc(C)c1C[C@H](N)C(=O)N1Cc2ccccc2CC1C(=O)N[C@@H](C(=O)N[C@@H](Cc1ccccc1)C(=O)O)[C@H](C)C1CCCCC1 (stereo partly drawn) | – | 0.55 | – | inactive | 290 | –
11 | Cc1cc(O)cc(C)c1C[C@H](N)C(=O)N1Cc2ccccc2C[C@H]1C(=O)N[C@H](C(=O)N[C@@H](Cc1ccccc1)C(=O)O)[C@@H](C)C1CCCCC1 | 0.48 | – | 1400 | – | – | –
12 | Cc1cc(O)cc(C)c1C[C@H](N)C(=O)N1Cc2ccccc2C[C@H]1C(=O)N[C@H](C(=O)N[C@@H](Cc1ccccc1)C(N)=O)[C@@H](C)C1CCCCC1 | 4 | – | 330 | – | – | –
13 | Cc1cc(O)cc(C)c1C[C@@H](N)C(=O)N1Cc2ccccc2C[C@H]1C(=O)N[C@@H](Cc1ccccc1)C(=O)N[C@@H](Cc1ccccc1)C(=O)O | – | 0.2 | – | – | – | –
14 | N[C@@H](Cc1ccc(O)cc1)C(=O)N1Cc2ccccc2C[C@H]1C(=O)N[C@@H](Cc1ccccc1)C(=O)N[C@@H](Cc1ccccc1)C(=O)O (H-Y[Tic]FF-OH) | – | 4.8 | – | – | – | Ke [6]: > 10000 nM
15 | Cc1cc(O)cc(C)c1C[C@H](N)C(=O)N1Cc2ccccc2C[C@H]1C(=O)N[C@@H](C(=O)N[C@@H](Cc1ccccc1)C(N)=O)[C@@H](C)C1CCCCC1 | 7 | – | 200 | – | – | –
16 | Cc1cc(O)cc(C)c1C[C@H](N)C(=O)N1Cc2ccccc2CC1C(=O)N[C@H](C(=O)N[C@@H](Cc1ccccc1)C(=O)O)[C@H](C)C1CCCCC1 (stereo partly drawn) | – | 0.81 | – | inactive | – | IC30 [6]: 150 nM
17 | Cc1cc(O)cc(C)c1C[C@H](N)C(=O)N1Cc2ccccc2C[C@H]1C(=O)N[C@H](C(=O)N[C@@H](Cc1ccccc1)C(N)=O)[C@H](C)C1CCCCC1 | 4.1 | – | 170 | – | – | –
18 | Cc1cc(O)cc(C)c1C[C@H](N)C(=O)N1Cc2ccccc2CC1C(=O)N[C@H](C(=O)N[C@@H](Cc1ccccc1)C(N)=O)[C@H](C)C1CCCCC1 (stereo partly drawn) | – | 0.68 | – | inactive | – | IC40 [6]: 110 nM
19 | Cc1cc(O)cc(C)c1C[C@H](N)C(=O)N1Cc2ccccc2C[C@H]1C(=O)N[C@H](C(=O)N[C@@H](Cc1ccccc1)C(=O)O)[C@H](C)C1CCCCC1 | 2 | – | 280 | – | – | –
20 | Cc1cc(O)cc(C)c1C[C@H](N)C(=O)N1Cc2ccccc2CC1C(=O)N[C@H](C(=O)N[C@@H](Cc1ccccc1)C(=O)O)[C@@H](C)C1CCCCC1 (stereo partly drawn) | – | 0.24 | – | inactive | 970 | –
